Diaphorase inh: inhibits diaphorase or chemically oxidizes, flagging diaphorase assay artifacts. inhibition, % at 20 µM. AID 1217. 0.69% of 190,000 active. diaphorase resazurin-to-resorufin fluorescence, NADH, 16 min; bacterial (C. kluyveri) enzyme, not human;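 active = primary screen inhibition at 20 µM above a set limit, cut at about 50% in these data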;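 note: plate controls were DMSO with full reaction for no effect and wells lacking NADH for full effect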
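Assay system: diaphorase enzyme from Clostridium kluyveri. Quantity: enzyme working solution with 0.14 U/mL diaphorase. Schedule: reaction incubation of 16 min at room temperature. Technique: resorufin fluorescence, excitation 544 nm, emission 590 nm. Controls: No-NADH positive control and DMSO neutral control.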
FLuc stim CS: firefly luciferase counter-screen for stimulation assays | activation factor at 10 µM | 200,000 tested, under 10 active | P08659 | ATPlite luciferase biochemical, luminescence, 10 min; 0 = ATP-free wells, 1 = DMSO control | AID 1027;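 active = luciferase activation factor, scaled between plate controls, of at least 2 with compound at 10 µM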
Target sequence (P08659 whole entry, looked up): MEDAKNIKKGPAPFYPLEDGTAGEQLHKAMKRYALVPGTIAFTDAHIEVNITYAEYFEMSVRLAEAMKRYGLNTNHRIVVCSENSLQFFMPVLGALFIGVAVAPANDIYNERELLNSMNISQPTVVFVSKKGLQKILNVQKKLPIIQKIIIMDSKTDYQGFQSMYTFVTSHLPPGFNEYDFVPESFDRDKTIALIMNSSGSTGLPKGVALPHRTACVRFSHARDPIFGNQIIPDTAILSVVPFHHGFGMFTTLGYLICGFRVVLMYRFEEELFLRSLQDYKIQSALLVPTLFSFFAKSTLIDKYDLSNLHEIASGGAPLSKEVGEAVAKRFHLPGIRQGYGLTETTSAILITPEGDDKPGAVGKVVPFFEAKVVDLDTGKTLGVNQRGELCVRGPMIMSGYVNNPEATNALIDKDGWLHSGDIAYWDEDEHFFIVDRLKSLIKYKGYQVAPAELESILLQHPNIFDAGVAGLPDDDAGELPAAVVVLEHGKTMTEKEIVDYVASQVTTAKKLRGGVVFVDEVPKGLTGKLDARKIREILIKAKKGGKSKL
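Material: Luciferase/luciferin reagent mix | Doses: Test compounds dosed from 2 mM stocks in 100% DMSO | Timing: 10 min incubation after luciferase reagent addition, room temperature | Measured by: Luminescence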
FLuc inhib CS: counter-screen for luciferase assay inhibitors: firefly luciferase inhibition. P08659. ATPLite firefly luciferase biochemical luminescence, 10 min. inhibition, % at 10 µM. 1.5% of 200,000 active. AID 1006;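 active = inhibition above about 50% when tested at 10 µM, limit read from the data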
PMI act hi M6P: increases human PMI activity with near-saturating mannose 6-phosphate | activation factor at 20 µM | coupled PMI enzyme assay, resazurin fluorescence, 20 min; active compounds read high; 1 = untreated enzyme, 0 = substrate-free blank | P34949 | 0.34% of 190,000 active;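 active = activation factor of 2 or more at 20 µM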
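Test system: human phosphomannose isomerase with PGI, G6PDH, diaphorase coupling enzymes / Doses: 20 µM compound, 1% DMSO / Times: enzyme reaction with compound 20 min at room temperature / Measured by: Diaphorase-driven resazurin-to-resorufin fluorescence, excitation 544, emission 590 nm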
PMI act: increases human mannose-6-phosphate isomerase activity. purified human PMI, coupled resazurin fluorescence, 20 min; active compounds read high; 1 = vehicle control, 0 substrate-free wells. 0.005% of 190,000 active. activation factor at 20 µM;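 active = activation factor of 2 or more at 20 µM, relative to plate controls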
Diaph act CS: diaphorase activation or chemical reduction counter-screen; Diaphorase/resazurin coupled assay, resorufin fluorescence, 16 min; active compounds read high; 1 = vehicle wells, 0 = NADH-free wells; activation factor at 20 µM; 0.005% of 190,000 active; AID 1229;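 active = diaphorase activity raised at least twofold by the compound at 20 µM; inactive = activation factor below 2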
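test system = bacterial diaphorase enzyme (C. kluyveri) | quantity = enzyme 0.07 U/mL final | reagent = NADH substrate 0.114 mM plus resazurin dye 0.1 mM, final | incubation = 16 min enzyme reaction, ambient temperature | buffer or medium = HEPES pH 7.4 buffer with MgCl2 and Tween 20 | signal = fluorescence of resorufin, 544 nm excitation, 590 nm emission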
Active calls of the source: *. Shown are actives, neighbours in structure and some others; about 2.5% of the full set was active somewhere.

SMILES	Diaphorase inh	FLuc stim CS	FLuc inhib CS	PMI act hi M6P	PMI act	Diaph act CS
O=C(NCCc1ccccc1)c1ccc([N+](=O)[O-])cc1	1	0.3	66*	1.1	1	1
Cc1ccc(SCc2cn3c(C)csc3n2)cc1	1	0.4	64*	1.1	1	1
COc1cccc(/C=C/C(=O)Oc2ccc(C(=O)c3ccc(F)cc3)cc2)c1	7	1	-3	1	0.9	0.9
O=C(O)COc1ccccc1C(Nc1cccnc1)c1cc(Cl)c2cccnc2c1O (configuration not stated)	61*	1.1	-6	0.7	0.7	0.4
CCCc1ccccc1OCCNC(=O)c1cc(=O)n(C)c(=O)n1C	10	1	-4	1.2	1.2	0.9
CC(C)=C1C2CCC1C1C(=O)N(NC(=O)COc3ccc(C(C)(C)C)cc3)C(=O)C21 (configuration not stated)	21	1.1	-8	0.9	0.9	0.8
Cc1cnc(NC(=O)c2sc3ccccc3c2Cl)s1	1	0.1	93*	1	1	1
CC(=NCc1ccco1)c1c(C)[nH]n(-c2nc3ccccc3s2)c1=O	8	0.6	35	1	1	0.9
Cc1nn(-c2ccccc2)c(C)c1/C=N/Nc1nc2ccccc2[nH]1	-6	0.2	80*	0.9	1	1.1
CC(/C=N/Nc1nc2ccccc2[nH]1)=C\c1ccccc1	13	0.3	72*	0.9	0.9	0.9
COC(C(=O)NC(C(C)C)C(C)C)c1ccccc1 (configuration not stated)	21	1.1	-5	0.9	0.9	0.8
COc1cccc(C(=O)Nc2ccc(C(F)(F)F)n(C)c2=O)c1	19	0.4	56*	0.9	0.9	0.8
CNc1ccc(Br)cc(C(=O)/C=C/c2cccc(Cl)c2Cl)c1=O	68*	1	4	0.8	0.8	0.3
Nc1ccc(-c2nc3ccc(-c4nc5ccccc5o4)cc3[nH]2)cc1	1	1	-4	1	1	1
CCOc1ncccc1C(=O)OCC(=O)c1cc(C)n(Cc2ccco2)c1C	39	0.3	67*	0.9	0.9	0.6
NC1=NS(=O)(=O)NC1c1ccc(F)cc1 (configuration not stated)	8	1.1	-5	1	1	0.9
COc1ccc(/C=N/Nc2nccnc2Cl)cc1	0	0.3	70*	1.1	1.1	1
Cn1sc(NC(=O)c2ccc(Cl)cc2)nc1=O	6	0.2	78*	1	0.8	0.9
COc1ccc(-c2nc3ccccc3[nH]2)cc1	4	0.1	93*	1	1	1
COc1ccc(N=Nc2nc3cc(Br)c(Br)cc3n2C)c(OC)c1	14	0.9	5	2.1*	1.6	0.9
CC(C)OC(=O)c1ccc(NC(=O)c2ccccc2)cc1	7	0.9	8	1	0.9	0.9
Cc1ncoc1C(=O)Nc1ccc2c(c1)OCCO2	17	0.6	37	0.9	0.9	0.8
O=C(N/N=C/c1ccccn1)c1ccc(Br)cc1	3	0.2	82*	1	0.9	1
COc1ccc(C)cc1NC(=O)NCc1ccccc1F	8	0.3	68*	0.9	0.9	0.9
c1ccc(CSc2ccc(-c3ccco3)nn2)cc1	13	0.2	83*	1	1	0.9
SMILES	Diaphorase inh	FLuc stim CS	FLuc inhib CS	PMI act hi M6P	PMI act	Diaph act CS
O=C(O)c1cccc(NC(=S)N/N=C/c2ccccc2OCc2cccc(Br)c2)c1	57*	1	0	1	1	0.4
O=C(O)C/C=C(\NC(=O)OCc1ccccc1)C(=O)OCc1ccccc1	11	1.1	-5	2.6*	1.9	0.9
O=C(O)c1cccc(-c2ccc(/C=N/NC(=O)c3cccnc3)o2)c1	6	1	3	1	1.2	0.9
COc1ccccc1OCC(=O)Nn1c(=S)[nH]c2ncccc2c1=O	3	1.1	-8	1	1	1
O=C(CSc1ncc(-c2ccccc2)n1C1CCCC1)N1CCc2ccccc21	22	1	-5	0.8	0.9	0.8
CCN(CC)S(=O)(=O)c1cc(NC(=O)COC(=O)CCC(=O)c2ccc(F)cc2)ccc1C	15	1	1	1	1	0.9
Cc1ccc(C(=O)NNC(=S)Nc2cccc3ccccc23)s1	26	0.4	58*	0.6	0.9	0.7
Cc1ccc(-n2c(SCC(=O)Nc3cccc(S(N)(=O)=O)c3)nc3ccccc32)cc1	34	1.1	-5	1	0.8	0.7
Cn1ccc(=S)c2ccccc21	16	1	-1	2.2*	1.6	0.8
COC(=O)c1c(NC(=O)COC(=O)c2ccc(O)cc2)sc2c1CCCCC2	19	1	-3	0.9	0.9	0.8
COc1ccccc1-c1nc(-c2ccc(C)nc2OC)no1	9	0.7	26	0.8	0.8	0.9
O=C(NCCCn1ncc2ccccc21)c1cc(COc2c(F)cccc2F)on1	25	1.1	-6	1	0.9	0.8
Cc1noc(C)c1COC(=O)c1ccc(S(=O)(=O)NCc2ccco2)cc1	25	1	-4	0.9	0.9	0.8
N/C(=N\OC(=O)c1ccc(Cl)cc1Cl)c1cccnc1	14	0.1	93*	1	1	0.9
Cc1ccc(C(=O)/C=C/c2ccc(Br)cc2)o1	11	0.7	35	1	0.9	0.9
CN(c1ccc(C(=O)NCC2CCCO2)cc1)S(C)(=O)=O (configuration not stated)	13	1	-3	1	1	0.9
COc1ccc2c(=O)c(-c3ccccc3)coc2c1	5	0.3	70*	0.5	0.5	0.9
CN(C)c1ccc(C2CC(=O)OC3=C2C(=O)CC(C)(C)C3)cc1 (configuration not stated)	19	1	-5	0.8	1.1	0.8
Oc1ccc(Nc2nc(-c3ccc4ccccc4c3)cs2)cc1	10	0.8	22	1	0.9	0.9
CCCCn1c(N)c(C(=S)NC(=O)CC(C)C)c(=O)n(C)c1=O	59*	1.1	-10	1	1	0.4
c1ccc2c(c1)CCN(c1nc3cc4c(cc3s1)OCO4)C2	8	0.3	69*	1.2	1.1	0.9
CCCC(c1nnnn1C(C)(C)C)N1CCN(C(=O)c2ccco2)CC1 (configuration not stated)	9	1	0	1.1	1	0.9
O=C(/C=C/c1cccs1)Nc1cccc(NC(=O)/C=C/c2cccs2)n1	13	0.4	60*	0.9	0.8	0.9
O=C(Nc1ccc(Cl)cc1)C1=Cc2cc(Cl)ccc2OC1	10	1	-3	1	0.9	0.9
Cn1cc(Cl)c(C(=O)Nc2nc3ccccc3s2)n1	11	0.4	61*	1	1	0.9
